The results in this text go back to ChEMBL document CHEMBL1149786, “Synthesis and antihypertensive effects of new methylthiomorpholinphenol derivatives” (2008).

The source made the active and inactive calls. No cut-off for these calls is given here.

Assay [1] concerns Rattus norvegicus. Briefly: Antihypertensive effect in anesthetized Wistar rat assessed as reduction of diastolic arterial pressure at 1 mg/kg administered through femoral vein. It counts as functional, organism-based. The following applies: Artery. On the set-up: dose 1 mg/kg. In a few lines:
(§1)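 Male Wistar rats (280–320 g) under sodium pentobarbital (45 mg/kg, ip), tracheotomised. Right carotid cannulated (PE50) to a pressure transducer recording systolic, diastolic and mean arterial pressure and heart rate. Cumulative iv doses via femoral vein every 5 min: test series 0.0001–10 mg/kg, reference drugs 0.0001–1.0 mg/kg, n = 5. Change measured from pre-dose basal; ED50 taken from a fitted dose–effect model.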

Assay [2] has as its system Rattus norvegicus. Briefly: Antihypertensive effect in spontaneous hypertensive Wistar rat model assessed as maximum decrease in systolic arterial pressure at 1.0 mg/kg, po after 50 mins. It counts as functional, Artery. In a few lines:
(§2)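 Conscious spontaneously hypertensive rats given a single oral dose of 1.0 mg/kg. Systolic and diastolic pressure and heart rate followed over 2.0 h. The largest fall from baseline and the time at which it occurred were recorded for each variable.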

Assay [3] deals with Rattus norvegicus. Briefly: Antihypertensive effect in spontaneous hypertensive Wistar rat model assessed as maximum decrease in heart rate per min at 1.0 mg/kg, po after 70 mins. It counts as functional. The method, boiled down: as §2
Assay [4] has as its system Rattus norvegicus. Briefly: Antihypertensive effect in spontaneous hypertensive Wistar rat model assessed as maximum decrease in diastolic arterial pressure at 1.0 mg/kg, po after 100 mins. It counts as functional, Artery. In a few lines:
as §2

The test system of assay [5] is Rattus norvegicus. Put plainly: Antihypertensive effect in anesthetized Wistar rat. It counts as functional. The method, boiled down: as §1
Assay [6] has as its system Rattus norvegicus. Briefly: Antihypertensive effect in anesthetized Wistar rat assessed as reduction of systolic arterial pressure at 1 mg/kg administered through femoral vein. It counts as functional, organism-based. The following applies: Artery. On the set-up: dose 1 mg/kg. The method, boiled down:
as §1

Assay [7] deals with Rattus norvegicus. Put plainly: Antihypertensive effect in spontaneous hypertensive Wistar rat model assessed as maximum decrease in diastolic arterial pressure at 1.0 mg/kg, po after 60 mins. It counts as functional, Artery. The method, boiled down:
as §2

Assay [8] concerns Rattus norvegicus. Put plainly: Hypotensive effect in anesthetized Wistar rat arterial pressure model assessed as decrease in heart rate at 0.01 mg/kg administered through femoral vein. It counts as functional, organism-based. On the set-up: dose 0.01 mg/kg. The method, boiled down:
as §1

In assay [9] the test system is Rattus norvegicus. Briefly: Hypotensive effect in anesthetized Wistar rat arterial pressure model assessed as decrease in heart rate at 10.0 mg/kg administered through femoral vein. It counts as functional, organism-based. Also noted: dose 10 mg/kg. In a few lines:
as §1

In assay [10] the test system is Rattus norvegicus. Briefly: Antihypertensive effect in spontaneous hypertensive Wistar rat model assessed as maximum decrease in systolic arterial pressure at 1.0 mg/kg, po after 60 mins. It counts as functional, Artery. The method, boiled down: as §2
Assay [11] has as its system Rattus norvegicus. Put plainly: Hypotensive effect in anesthetized Wistar rat arterial pressure model at 10.0 mg/kg administered through femoral vein. It counts as functional, organism-based. On the set-up: dose 10 mg/kg. The following applies: Artery. In a few lines:
as §1

The subject of assay [12] is Rattus norvegicus. Put plainly: Hypotensive effect in anesthetized Wistar rat arterial pressure model assessed as decrease in heart rate at 1.0 mg/kg administered through femoral vein. It counts as functional, organism-based. Also noted: dose 1 mg/kg. In a few lines:
as §1

The test system of assay [13] is Rattus norvegicus. Briefly: Hypotensive effect in anesthetized Wistar rat arterial pressure model at 1.0 mg/kg administered through femoral vein. The following applies: Artery. On the set-up: dose 1 mg/kg. It counts as functional, organism-based. The method, boiled down:
as §1

In assay [14] the test system is Rattus norvegicus. Put plainly: Antihypertensive effect in spontaneous hypertensive Wistar rat model assessed as maximum decrease in heart rate per min at 1.0 mg/kg, po after 120 mins. It counts as functional. The method, boiled down: as §2
Assay [15] concerns Rattus norvegicus. Briefly: Hypotensive effect in anesthetized Wistar rat arterial pressure model at 0.0001 mg/kg administered through femoral vein. The following applies: Artery. On the set-up: dose 0.0001 mg/kg. It counts as functional, organism-based. The method, boiled down: as §1
The test system of assay [16] is Rattus norvegicus. Put plainly: Hypotensive effect in anesthetized Wistar rat arterial pressure model assessed as decrease in heart rate at 3.1 mg/kg administered through femoral vein. It counts as functional, organism-based. Also noted: dose 3.1 mg/kg. The method, boiled down:
as §1

For assay [17], the system named is Rattus norvegicus. Briefly: Hypotensive effect in anesthetized Wistar rat arterial pressure model at 3.1 mg/kg administered through femoral vein. It counts as functional, organism-based. On the set-up: dose 3.1 mg/kg. The following applies: Artery. The method, boiled down:
as §1

Assay [18] concerns Rattus norvegicus. Briefly: Hypotensive effect in anesthetized Wistar rat arterial pressure model assessed as decrease in heart rate at 0.1 mg/kg administered through femoral vein. It counts as functional, organism-based. On the set-up: dose 0.1 mg/kg. The method, boiled down:
as §1

The subject of assay [19] is Rattus norvegicus. Briefly: Antihypertensive effect in spontaneous hypertensive Wistar rat model assessed as maximum decrease in heart rate per min at 1.0 mg/kg, po after 110 mins. It counts as functional. In a few lines: as §2
Assay [20] deals with Rattus norvegicus. Put plainly: Hypotensive effect in anesthetized Wistar rat arterial pressure model assessed as decrease in heart rate at 0.0001 mg/kg administered through femoral vein. It counts as functional, organism-based. Also noted: dose 0.0001 mg/kg. The method, boiled down: as §1
Assay [21] has as its system Rattus norvegicus. Put plainly: Hypotensive effect in anesthetized Wistar rat arterial pressure model assessed as decrease in heart rate at 0.001 mg/kg administered through femoral vein. Also noted: dose 0.001 mg/kg. It counts as functional, organism-based. In a few lines: as §1
Assay [22] concerns Rattus norvegicus. Briefly: Antihypertensive effect in spontaneous hypertensive Wistar rat model assessed as maximum decrease in systolic arterial pressure at 1.0 mg/kg, po after 100 mins. It counts as functional, Artery. In a few lines:
as §2

The test system of assay [23] is Rattus norvegicus. Briefly: Antihypertensive effect in anesthetized Wistar rat assessed as change diastolic arterial pressure at 10.0 mg/kg administered through femoral vein. It counts as functional, Artery. In a few lines: as §1
The test system of assay [24] is Rattus norvegicus. Put plainly: Antihypertensive effect in spontaneous hypertensive Wistar rat model assessed as maximum decrease in diastolic arterial pressure at 1.0 mg/kg, po after 80 mins. It counts as functional, Artery. The method, boiled down:
as §2

Assay [25] deals with Rattus norvegicus. Briefly: Antihypertensive effect in anesthetized Wistar rat assessed as change mean arterial pressure at 10.0 mg/kg administered through femoral vein. It counts as functional, Artery. In a few lines:
as §1

The subject of assay [26] is Rattus norvegicus. Briefly: Antihypertensive effect in spontaneous hypertensive Wistar rat model assessed as maximum decrease in systolic arterial pressure at 1.0 mg/kg, po after 80 mins. It counts as functional, Artery. The method, boiled down:
as §2

For assay [27], the system named is Rattus norvegicus. Put plainly: Antihypertensive effect in anesthetized Wistar rat assessed as change systolic arterial pressure at 10.0 mg/kg administered through femoral vein. It counts as functional, Artery. The method, boiled down: as §1
The subject of assay [28] is Rattus norvegicus. Briefly: Antihypertensive effect in spontaneous hypertensive Wistar rat model assessed as maximum decrease in heart rate per min at 1.0 mg/kg, po after 80 mins. It counts as functional. In a few lines:
as §2

The test system of assay [29] is Rattus norvegicus. Put plainly: Antihypertensive effect in spontaneous hypertensive Wistar rat model assessed as maximum decrease in heart rate per min at 1.0 mg/kg, po after 100 mins. It counts as functional. In a few lines: as §2
Assay [30] relates to Rattus norvegicus. Briefly: Hypotensive effect in anesthetized Wistar rat arterial pressure model at 0.1 mg/kg administered through femoral vein. It counts as functional, organism-based. On the set-up: dose 0.1 mg/kg. The following applies: Artery. In a few lines:
as §1

Assay [31] concerns Rattus norvegicus. Briefly: Hypotensive effect in anesthetized Wistar rat arterial pressure model at 0.001 mg/kg administered through femoral vein. It counts as functional, organism-based. On the set-up: dose 0.001 mg/kg. The following applies: Artery. In a few lines: as §1
The test system of assay [32] is Rattus norvegicus. Briefly: Hypotensive effect in anesthetized Wistar rat arterial pressure model at 0.01 mg/kg administered through femoral vein. It counts as functional, organism-based. Also noted: dose 0.01 mg/kg. The following applies: Artery. The method, boiled down: as §1
For assay [33], the system named is Rattus norvegicus. Briefly: Antihypertensive effect in anesthetized Wistar rat assessed as reduction of mean arterial pressure at 1 mg/kg administered through femoral vein. It counts as functional, organism-based. Also noted: dose 1 mg/kg. The following applies: Artery. The method, boiled down:
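Male Wistar rats (280–320 g) anesthetized with sodium pentobarbital (45 mg/kg ip), tracheotomized; right carotid artery cannulated to a pressure transducer recording systolic, diastolic and mean arterial pressure and heart rate. Compounds given IV via femoral vein as cumulative dose–effect curve (0.0001–10 mg/kg), doses every five minutes; n = 5.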

Assay [34] relates to Rattus norvegicus. Briefly: Antihypertensive effect in spontaneous hypertensive Wistar rat model assessed as maximum decrease in diastolic arterial pressure at 1.0 mg/kg, po after 90 mins. It counts as functional, Artery. The method, boiled down:
as §2

Assay [35] concerns Rattus norvegicus. Put plainly: Antihypertensive effect in spontaneous hypertensive Wistar rat model assessed as maximum decrease in systolic arterial pressure at 1.0 mg/kg, po after 90 mins. It counts as functional, Artery. The method, boiled down: as §2

As usually defined, the ED50 is the midpoint of the dose-response relation.

In the case of `C[C@H](CS)C(=O)N1CCC[C@H]1C(=O)O` [CAPTOPRIL], the outcome in the assay on Rattus norvegicus [1] and with Rattus norvegicus [6] was Active. Moreover, the Activity is 42 mmHg in the assay on Rattus norvegicus [2], 52.04 in the assay with Rattus norvegicus [3] and 36.5 mmHg in the assay with Rattus norvegicus [4]. In the assay on Rattus norvegicus [5], this molecule yielded an ED50 of 0.00062 mg/kg.
As for `CC(C)(c1ccc(O)c(CN2CCSCC2)c1)c1ccc(O)c(CN2CCSCC2)c1`, the Activity in the assay on Rattus norvegicus [7] turned out to be 12.6 mmHg; with Rattus norvegicus [10], 28.1 mmHg; in the assay with Rattus norvegicus [14], 106.566. In addition, the outcome with Rattus norvegicus [8], with Rattus norvegicus [9], in the assay on Rattus norvegicus [11], in the assay on Rattus norvegicus [12], in the assay on Rattus norvegicus [13] and in the assay on Rattus norvegicus [15] was Active. The outcome in the assay on Rattus norvegicus [16], in the assay on Rattus norvegicus [17] and with Rattus norvegicus [18] was Active. Moreover, it took a dose of 1.41 mg/kg to reach the 50% effect level with Rattus norvegicus [5] (ED50).
Molecule `O=C(N[C@H]1CCS[C@H]2CCC[C@@H](C(=O)O)N2C1=O)[C@@H](S)Cc1ccccc1` [OMAPATRILAT] came in with an ED50 with Rattus norvegicus [5] of 0.0058 mg/kg.
As for `Oc1ccc(Cl)cc1CN1CCSCC1`, the outcome with Rattus norvegicus [8], in the assay on Rattus norvegicus [11], in the assay on Rattus norvegicus [20], in the assay on Rattus norvegicus [13], in the assay with Rattus norvegicus [21] and in the assay on Rattus norvegicus [17] was Active. The Activity amounted to 72.2 in the assay with Rattus norvegicus [19], 46.7 mmHg with Rattus norvegicus [4] and 73.9 mmHg with Rattus norvegicus [22]. Besides, the median effective dose (ED50) in the assay with Rattus norvegicus [5] amounted to 2.21 mg/kg.
As to `CCCCc1nc(Cl)c(CO)n1Cc1ccc(-c2ccccc2-c2nnn[nH]2)cc1` [LOSARTAN], the Activity turned out to be 45.64 mmHg in the assay on Rattus norvegicus [23]; 66.3 mmHg in the assay on Rattus norvegicus [24]; 41.31 mmHg in the assay on Rattus norvegicus [25]; 82.3 mmHg in the assay on Rattus norvegicus [26]; 43.62 mmHg with Rattus norvegicus [27]; 38.37 in the assay with Rattus norvegicus [28]. In the assay on Rattus norvegicus [5], this molecule gave an ED50 of 0.0282 mg/kg.
As to `CC(C)(C)c1ccc(O)c(CN2CCSCC2)c1`, the results for the Activity in the assay on Rattus norvegicus [7], with Rattus norvegicus [29] and in the assay with Rattus norvegicus [22] were 31.8 mmHg, 148 beats/min and 71.5 mmHg, respectively. In addition, the result in the assay on Rattus norvegicus [8], in the assay on Rattus norvegicus [9], in the assay with Rattus norvegicus [11], with Rattus norvegicus [12], with Rattus norvegicus [30] and with Rattus norvegicus [13] was Active. In addition, the result in the assay on Rattus norvegicus [17], in the assay on Rattus norvegicus [18] and in the assay with Rattus norvegicus [31] was Active. In the assay with Rattus norvegicus [5], this molecule returned an ED50 of 1.04 mg/kg.
With `Oc1cc(O)c(CN2CCSCC2)cc1CN1CCSCC1`, the Activity with Rattus norvegicus [7] came to 29.2 mmHg; in the assay on Rattus norvegicus [10], 45.6 mmHg; with Rattus norvegicus [14], 92.5. The outcome in the assay on Rattus norvegicus [8], with Rattus norvegicus [9], in the assay with Rattus norvegicus [12], in the assay on Rattus norvegicus [16] and with Rattus norvegicus [18] was Active. In the assay on Rattus norvegicus [5], this molecule yielded an ED50 of 0.363 mg/kg.
For `CC(C)(C)c1cc(CN2CCSCC2)c(O)c(CN2CCSCC2)c1`, the outcome with Rattus norvegicus [9], in the assay on Rattus norvegicus [11], in the assay with Rattus norvegicus [12], with Rattus norvegicus [30], in the assay on Rattus norvegicus [32] and with Rattus norvegicus [13] was Active. Moreover, the outcome with Rattus norvegicus [33], in the assay with Rattus norvegicus [15], in the assay on Rattus norvegicus [16], with Rattus norvegicus [17] and in the assay on Rattus norvegicus [31] was Active. The Activity came out at 160 beats/min in the assay on Rattus norvegicus [29], 48.2 mmHg with Rattus norvegicus [34] and 95.8 mmHg in the assay on Rattus norvegicus [35]. The ED50 in the assay on Rattus norvegicus [5] is 0.411 mg/kg.
